A selection: hits, their analogues and other compounds. The true share with any hit is near 2.1%.
SR-BI DiI inh = mouse SR-BI HDL lipid transfer inhibition; Q61009; ldlA[mSR-BI] CHO cells, DiI-HDL uptake fluorescence, 3 h; inhibition, % at 12.5 µM; actives 0.96% (n = 320,000); AID 488896;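 active means mean replicate inhibition of at least 70% and a set share of replicates each scoring 70 or more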;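 further: 0% = median of neutral control wells and 100% = median of positive control wells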
Target sequence (Q61009 whole entry, looked up): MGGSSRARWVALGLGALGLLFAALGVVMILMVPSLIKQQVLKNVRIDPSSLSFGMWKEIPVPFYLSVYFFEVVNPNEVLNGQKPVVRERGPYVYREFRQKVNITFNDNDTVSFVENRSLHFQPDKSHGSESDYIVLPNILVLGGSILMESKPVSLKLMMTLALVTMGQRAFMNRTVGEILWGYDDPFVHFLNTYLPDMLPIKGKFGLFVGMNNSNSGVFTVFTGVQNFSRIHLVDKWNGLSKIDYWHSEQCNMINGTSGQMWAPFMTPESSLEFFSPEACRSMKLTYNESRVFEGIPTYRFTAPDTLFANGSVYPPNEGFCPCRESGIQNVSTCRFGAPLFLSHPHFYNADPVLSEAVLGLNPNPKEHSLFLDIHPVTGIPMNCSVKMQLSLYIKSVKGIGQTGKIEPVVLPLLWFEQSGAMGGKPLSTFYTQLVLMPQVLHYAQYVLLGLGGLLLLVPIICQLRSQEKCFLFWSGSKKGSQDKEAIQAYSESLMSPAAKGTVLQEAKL
miR-122 sensor = blocks miR-122 activity in Huh7 sensor cells; actives 0.3% (n = 340,000); Huh7 miR-122 Renilla luciferase sensor, 48 h; neutral wells = 0, positive control = 100; activation (reporter increase), % at 12.5 µM; AID 602342;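 active means mean replicate activation score at least 90 and every replicate individually at or above 90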;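 further: higher luciferase means less miR-122 activity so hits act as miR-122 inhibitors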
SR-BI DiI-HDL act = SR-BI HDL lipid transfer activation | activation, % at 12.5 µM | CHO ldlA[mSR-BI] cells, DiI-HDL uptake fluorescence, 3 h; 100 = double the neutral-control signal | actives 0.096% (n = 320,000);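 active means mean replicate activation of at least 60% and every replicate at or above 60%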;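 further: 0% = median plate neutral-control signal and 100% = twice that signal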
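Material: SR-BI-overexpressing, LDLR-lacking CHO cells | Dosing: Single compound concentration, delivered by pin transfer | Probe or stimulus: Labelled HDL, 10 µg/mL | Signal: Bottom-read cell fluorescence after medium removal, ex 550/em 595 nm | Schedule: 3 h, 37 °C | Evaluation: HDL uptake via cellular fluorescence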
CAL PDZ FP-1 = inhibitors of human CAL PDZ peptide binding; purified CAL PDZ, TMR-peptide fluorescence polarization, 1 h; inhibition, % at 20 µM; actives 0.02% (n = 330,000); AID 504414;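 active means highest replicate inhibition of at least 40%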;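 further: plate controls were DMSO neutral control wells for no effect and unlabeled competitor peptide control wells for full effect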
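Assay system – tagged CAL PDZ protein CerCALP, purified · Timing – 1 h at RT · Compound – single point, 20 µM · Measured by – fluorescence polarization from S- and P-plane intensities, G-factor corrected · Evaluation – inhibition from polarization loss · Probe or stimulus – TMR reporter peptide T*-PRC34 · Buffer or medium – pH 7.4 phosphate-saline buffer, reducing agent, detergent, IgG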
ARNT TACC3 PPI = ARNT/TACC3 interaction disruption. Q9Y6A5. AID 623870. actives 0.66% (n = 390,000). AlphaScreen His-ARNT PAS-B/GST-TACC3 binding, luminescence; TACC3 fragment carries E629A point mutation. inhibition, % at 9.99 µM;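 active means mean inhibition of replicates at least 50% and at least half of replicates each reaching 50%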;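 further: 0% = complete ARNT plus TACC3 wells and 100% = ARNT alone without TACC3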
CAL PDZ FP-2 = CAL PDZ (human) peptide binding inhibition; purified CAL PDZ, TMR-peptide fluorescence polarization, 1 h; inhibition, % at 24.9 µM; actives 0.92% (n = 300,000); AID 602252;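 active means mean inhibition of at least 30% with at least half of replicates also reaching 30%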;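 further: 0% = DMSO neutral control and 100% = excess unlabeled competitor peptide PRC23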
* marks the source's active call; other numbers are inactive results; nt = no result shown; [ ] = remark or other dose.

SMILES	SR-BI DiI inh	miR-122 sensor	SR-BI DiI-HDL act	CAL PDZ FP-1	ARNT TACC3 PPI	CAL PDZ FP-2
O=C(CNC1CCCCC1)Nc1ccc([N+](=O)[O-])cc1C(=O)Nc1ccccc1F	17.3	14.8	-17.3	-1.7	1.6	62.6*
CN1c2ccc(Br)cc2[C@H]2[C@H](CCN2S(=O)(=O)c2ccccc2F)[C@H]1CO	nt	9.6[16.7 µM]	nt	nt	19.4	nt
CC1CCN(C(=O)COC(=O)c2cc([N+](=O)[O-])ccc2N2CCOCC2)CC1	8.3	nt	-8.3	-1.0	nt	-2.3
O=C(COc1ncnc2ccccc12)N1CCOCC1	-4.2	-4.6	4.2	0.3	-27.1	-4.2
O=c1[nH]c(/C=C\c2cccc(O)c2)nc(O)c1[N+](=O)[O-]	13.8	-1.9	-13.8	-1.5	11.8	nt
O=C(C[C@H]1C=C[C@H](NC(=O)Nc2cccc(F)c2)[C@@H](CO)O1)NCC1CC1	nt	nt	nt	nt	-2.0	nt
CC(C)n1cc(/C=N/Nc2ccc(C(=O)O)cc2)c2ccccc21	-20.5	12.5	20.5	0.2	-2.4	71.4*
CO[C@H]1CN(C)C(=O)c2ccc(NC(=O)C3CCCC3)cc2OC[C@@H](C)N(C(C)=O)C[C@H]1C	nt	nt	nt	nt	-0.7	nt
O=C(Nc1ccccc1F)N1CCCCN2[C@H](CO)[C@@H](c3ccc(C4=CCCCC4)cc3)[C@H]2C1	nt	4.1[16.7 µM]	nt	nt	nt	nt
O=c1ccc(-c2ccc(S(=O)(=O)NCC3CCN(Cc4ccccc4F)CC3)s2)n[nH]1	15.0	-3.4	-15.0	-1.7	49.9*	nt
CCNC(=O)C[C@@H]1CC[C@@H]2[C@@H](COc3ccc(NC(=O)c4cccc(OC)c4)cc3C(=O)N2C)O1	nt	-1.8[16.7 µM]	nt	nt	-8.3	nt
CO[C@@H]1CN(C)C(=O)c2ccc(NC(C)=O)cc2OC[C@@H](C)N(C(=O)c2ccccn2)C[C@H]1C	nt	-2.6[16.7 µM]	nt	nt	-4.9	nt
CCOc1ccccc1NC(=O)C1CCCN1C(=O)c1cccs1 (stereo not drawn)	-86.9	-1.6	86.9*	-0.4	nt	12.9
Cc1nc2c(-c3ccc(F)cc3)c(C)nn2c(C)c1CCC(=O)Nc1ccc(F)cc1F	74.5*	nt	-74.5	-1.4	10.9	-1.3
CN(C)c1cc(C(F)(F)F)nc(-c2ccccn2)n1	10.6	-6.7	-10.6	0.1	-11.2	-4.3
O=C1CSC(=S)N1N=Cc1ccccc1O	-14.6	nt	14.6	0.3	65.2*	-5.8
CSCc1cc(N(C)c2ccccc2)nc(-c2ccccn2)n1	-21.0	nt	21.0	-1.6	60.8*	-4.7
COc1ccc(-c2cccc(-c3cc(=O)oc4cc(OC)cc(OC)c34)c2)cc1	19.7	104.1*	-19.7	-2.0	1.8	-4.7
COCCCNC(=O)c1c(NC(=O)C2COc3ccccc3O2)sc2c1CCCC2 (stereo not drawn)	75.9*	-3.7	-75.9	-1.1	nt	2.2
COC(=O)c1cc(S(=O)(=O)N2CCCC(C)C2)c[nH]1 (stereo not drawn)	1.9	-0.5	-1.9	-0.5	-2.7	78.2*
C[C@H](O)C#Cc1ccc2c(c1)O[C@@H](CN(C)CC1CCCC1)[C@H](C)CN([C@H](C)CO)S2(=O)=O	nt	40.7[16.7 µM]	nt	nt	-5.3	nt
O=C(c1ccccc1)C(O)(Cc1ccccc1)c1ccccc1 (stereo not drawn)	13.1	168.3*	-13.1	-0.8	12.1	-1.7
CCCC(=O)Nc1ccc2c(c1)OC[C@H](C)N(CC1CCCC1)C[C@H](C)[C@@H](OC)CN(C)C2=O	nt	12.0[16.7 µM]	nt	nt	-5.8	nt
COc1ccc2c(c1)OC[C@H]1[C@H]2N2C(=O)c3cc(F)ccc3NC(=O)[C@@]2(C)[C@H]1c1ccccc1	55.5	-6.8	-55.5	-0.9	nt	-4.9
NC(=S)NN=Cc1ccc(-c2ccc(S(=O)(=O)Nc3ncccn3)cc2)o1	5.4	nt	-5.4	-1.0	16.6	-6.1
